# Reference: ChEMBL document CHEMBL4330067, “Synthesis and mechanistic studies of diketo acids and their bioisosteres as potential antibacterial agents” (Eur J Med Chem, 2019)
# Key:
# [1] = Inhibition of Mycobacterium tuberculosis methionine aminopeptidase 1C using Met-AMC as substrate by Dixon method
# Homo sapiens = species: Homo sapiens; assay: Inhibition of human methionine aminopeptidase 1B at 100 uM using Met-AMC as substrate relative to control
# In short: (§1)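 Purified MetAP at 4 µM in 50 mM HEPES with 150 mM KCl and CoCl2 at 3 molar equivalents of enzyme. pH 7.5 for SpMetAP1a and EfMetAP1a, pH 8.0 for HsMetAP1b. Substrate L-Met-AMC at 50, 100 and 150 µM. Compounds (10 mM DMSO stocks) tested over 1 to 120 µM for % inhibition; Ki by Dixon method.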
# Streptococcus pneumoniae [2] = assay: Inhibition of Streptococcus pneumoniae methionine aminopeptidase 1A at 100 uM using Met-AMC as substrate relative to control; in short: as §1
# Enterococcus faecalis [3] = assay: Inhibition of Enterococcus faecalis methionine aminopeptidase 1A at 100 uM using Met-AMC as substrate relative to control; in short: as §1
# [4] = system: Mycobacterium tuberculosis; assay: Inhibition of Mycobacterium tuberculosis methionine aminopeptidase 1C at 100 uM using Met-AMC as substrate relative to control
# In short: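 Purified MtMetAP1c (4 µM) in 50 mM Hepes pH 7.5 with 150 mM KCl and CoCl2 at three molar equivalents of enzyme. Substrate was L-Met-AMC at 50, 100 or 150 µM. Compounds came from 10 mM DMSO stocks. Percent inhibition was taken against the uninhibited control.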
# [5] = Inhibition of human methionine aminopeptidase 1B using Met-AMC as substrate by Dixon method; in short: as §1
# Pseudomonas aeruginosa = assay: Antibacterial activity against Pseudomonas aeruginosa MTCC 2453 after 24 hrs by broth dilution assay; format: functional; conditions: MTCC 2453, 24 h
# In short: (§2)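 Broth dilution per NCCLS in nutrient broth, serial dilutions 1000 to 7.8 µg/mL, DMSO below 4% final. Inoculum approx. 2.5×10⁶ cells/mL, 37 °C with shaking at 150 rpm for 24 h. MIC taken as the lowest concentration with no visible growth. Ciprofloxacin served as positive control.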
# Escherichia coli [6] = assay: Antibacterial activity against Escherichia coli ATCC 25922 after 24 hrs by broth dilution assay; format: functional; conditions: ATCC 25922, 24 h; in short: as §2
# Enterococcus faecalis [7] = assay: Antibacterial activity against Enterococcus faecalis MTCC 439 after 24 hrs by broth dilution assay; format: functional; conditions: MTCC 439, 24 h; in short: as §2
# Klebsiella pneumoniae = assay: Antibacterial activity against Klebsiella pneumoniae ATCC 700603 after 24 hrs by broth dilution assay; format: functional; conditions: Klebsiella pneumoniae, 700603, 24 h; in short: as §2
# [8] = Inhibition of Enterococcus faecalis methionine aminopeptidase 1A using Met-AMC as substrate by Dixon method; in short: as §1
# Salmonella typhimurium = assay: Antibacterial activity against Salmonella typhimurium MTCC 3224 after 24 hrs by broth dilution assay; format: functional, Salmonella enterica subsp. enterica serovar Typhimurium; conditions: Salmonella enterica, MTCC 3224, 24 h; in short: as §2
# [9] = Inhibition of Streptococcus pneumoniae methionine aminopeptidase 1A using Met-AMC as substrate by Dixon method; in short: as §1
# Streptococcus pneumoniae [10] = assay: Antibacterial activity against Streptococcus pneumoniae MTCC 655 after 24 hrs by broth dilution assay; format: functional; conditions: MTCC 655, 24 h; in short: as §2
# Escherichia coli [11] = assay: Antibacterial activity against Escherichia coli MRC17 after overnight incubation; format: functional
# In short: (§3)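 Multidrug-resistant E. coli isolates in Luria broth, test range 8 to 1024 µg/mL (ciprofloxacin 0.49 to 63.3 µg/mL). Inoculum 10 µL of a 1000-fold diluted 0.1 OD600 culture, incubated overnight at 37 °C. OD read at 600 nm. % inhibition = (a−b)/a×100, with media and compound-colour blanks subtracted.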
# Escherichia coli [12] = assay: Antibacterial activity against Escherichia coli MRC24 after overnight incubation; format: functional; in short: as §3
# Escherichia coli [13] = assay: Antibacterial activity against Escherichia coli MRAE33 after overnight incubation; format: functional; in short: as §3
# Escherichia coli [14] = assay: Antibacterial activity against Escherichia coli MROB11 after overnight incubation; format: functional; in short: as §3
# Escherichia coli [15] = assay: Antibacterial activity against Escherichia coli MRAE32 after overnight incubation; format: functional; in short: as §3
# Escherichia coli [16] = assay: Antibacterial activity against Escherichia coli MRAE26 after overnight incubation; format: functional; in short: as §3
# Escherichia coli [17] = assay: Antibacterial activity against Escherichia coli MRAE44 after overnight incubation; format: functional; in short: as §3
# Escherichia coli [18] = assay: Antibacterial activity against Escherichia coli MRA11 after overnight incubation; format: functional; in short: as §3
SMILES,Ki [1],inhibition (Homo sapiens),inhibition (Streptococcus pneumoniae [2]),inhibition (Enterococcus faecalis [3]),inhibition [4],Ki [5],MIC (Pseudomonas aeruginosa),MIC (Escherichia coli [6]),MIC (Enterococcus faecalis [7]),MIC (Klebsiella pneumoniae),MIC (Salmonella typhimurium),Ki [9],MIC (Streptococcus pneumoniae [10]),also measured
O=C(O)c1cc(-c2ccc(Cl)cc2)no1,71.8 µM,43.9%,39.7%,20%,58.2%,,,,,,,,,
Cc1ccccc1-c1cc(C(=O)N[C@H](C)C(=O)O)on1,,50.2%,44.6%,43.4%,40.9%,86.9 µM,,,,,,,,
Cc1ccccc1-c1cc(C(=O)O)on1,,49%,42.4%,32%,43.7%,104 µM,,,,,,,,
Cc1ccccc1C(=O)/C=C(\O)C(=O)N[C@H](C)C(=O)O,,59.2%,58%,63.2%,47.7%,54 µM,1000 µg/mL,1000 µg/mL,500 µg/mL,1000 µg/mL,1000 µg/mL,59.9 µM,500 µg/mL,Ki [8]: 64 µM
Cc1c(-c2cc(C(=O)O)on2)oc2ccc(Br)cc12,,47.3%,43.2%,40.3%,39.1%,,,,,,,,,
COC(=O)[C@@H](C)NC(=O)c1cc(-c2ccccc2C)no1,,51.1%,37%,24.9%,45.9%,137 µM,,,,,,,,
COC(=O)[C@@H](C)NC(=O)c1cc(-c2ccc(Cl)cc2)no1,134 µM,43.1%,43.8%,15.4%,53.2%,,,,,,,,,
CCOC(=O)/C(O)=C/C(=O)c1ccc(Cl)cc1,39.5 µM,61%,55.3%,27.3%,70.5%,56.1 µM,500 µg/mL,500 µg/mL,250 µg/mL,> 1000 µg/mL,500 µg/mL,62.6 µM,500 µg/mL,
Cc1c(-c2cc(C(=O)N[C@H](C)C(=O)O)on2)oc2ccc(Br)cc12,,93.4%,42.8%,34.6%,33.2%,3.11 µM,1000 µg/mL,500 µg/mL,125 µg/mL,> 1000 µg/mL,500 µg/mL,,250 µg/mL,
CCOC(=O)/C(O)=C/C(=O)c1oc2ccc(Br)cc2c1C,18.2 µM,86%,73%,93.3%,91.6%,19.8 µM,1000 µg/mL,250 µg/mL,250 µg/mL,500 µg/mL,1000 µg/mL,68.2 µM,250 µg/mL,Ki [8]: 10.8 µM
CCOC(=O)/C(O)=C/C(=O)c1ccccc1C,36.7 µM,61.4%,50.3%,43.5%,55.8%,74.3 µM,1000 µg/mL,250 µg/mL,250 µg/mL,1000 µg/mL,1000 µg/mL,98.5 µM,250 µg/mL,
Cc1ccccc1C(=O)/C=C(\O)C(=O)O,37.5 µM,52.3%,62.8%,54.7%,65.7%,73.8 µM,1000 µg/mL,250 µg/mL,500 µg/mL,1000 µg/mL,1000 µg/mL,87.5 µM,500 µg/mL,Ki [8]: 62.6 µM
CCOC(=O)c1cc(-c2ccccc2C)no1,,48.9%,41.4%,27.6%,47.1%,123 µM,,,,,,,,
O=C(O)c1cn(C2CC2)c2cc(N3CCNCC3)c(F)cc2c1=O [CIPROFLOXACIN],,,,,,,,,0.0625 µg/mL,0.25 µg/mL,0.0156 µg/mL,,0.312 µg/mL,"ICmax (Escherichia coli [11]): 63.3 µg/mL; MIC (Escherichia coli [11]; Escherichia coli, MRC17): 128 µg/mL; ICmax (Escherichia coli [12]): 1.975 µg/mL; ICmax (Escherichia coli [13]): 7.9 µg/mL; ICmax (Escherichia coli [14]): 1.975 µg/mL; ICmax (Escherichia coli [15]): 63.3 µg/mL; ICmax (Escherichia coli [16]): 1.975 µg/mL; ICmax (Escherichia coli [17]): 63.3 µg/mL; ICmax (Escherichia coli [18]): 63.3 µg/mL; MIC (Escherichia coli [18]; Escherichia coli, MRA11): 128 µg/mL"
COC(=O)[C@@H](C)NC(=O)c1cc(-c2oc3ccc(Br)cc3c2C)no1,,45.1%,36.5%,18.8%,,,,,,,,,,
COC(=O)[C@@H](C)NC(=O)/C(O)=C/C(=O)c1ccccc1C,32.6 µM,51.9%,57%,59.6%,67.1%,113 µM,1000 µg/mL,1000 µg/mL,500 µg/mL,1000 µg/mL,1000 µg/mL,51.9 µM,125 µg/mL,Ki [8]: 60.4 µM
CCOC(=O)c1cc(-c2ccc(Cl)cc2)no1,152 µM,66.3%,40.3%,19.4%,47.4%,160 µM,500 µg/mL,500 µg/mL,500 µg/mL,1000 µg/mL,> 1000 µg/mL,,1000 µg/mL,
CCOC(=O)c1cc(-c2oc3ccc(Br)cc3c2C)no1,,43.6%,40.6%,21.1%,41.3%,,,,,,,,,
C[C@@H](NC(=O)c1cc(-c2ccc(Cl)cc2)no1)C(=O)O,94.6 µM,47.2%,43.7%,23.6%,51.7%,,,,,,,,,
Cc1c(C(=O)/C=C(\O)C(=O)O)oc2ccc(Br)cc12,26.3 µM,88.2%,93.4%,91.9%,93.5%,32.7 µM,125 µg/mL,1000 µg/mL,62.5 µg/mL,1000 µg/mL,500 µg/mL,27.5 µM,62.5 µg/mL,Ki [8]: 17.7 µM
